Calls of active or inactive are those of the source. The rule behind the calls is not given here.
Columns and labels:
NIH3T3 [1] = assay: Cytoprotective activity against UV-induced apoptosis in mouse NIH/3T3 cells assessed as viable cells at 20 uM preincubated for 20 hrs followed by UV irradiation for 5 mins and measured after 24 hrs by flow cytometric analysis (reference value: 12.6%); assay type: functional; details: NIH3T3, light or radiation study, read-out: Activity
[2] = molecular target: T1, Sphingomyelin phosphodiesterase (Mus musculus) (UniProt Q04519); assay: Inhibition of acid sphingomyelinase in mouse NIH/3T3 cells assessed as increase in […] level at 10 uM after 20 hrs by LC-MS/MS analysis relative to control; assay type: cell-based; parameters: scale not given: the % may be the effect or the level left
T1 sequence (whole entry): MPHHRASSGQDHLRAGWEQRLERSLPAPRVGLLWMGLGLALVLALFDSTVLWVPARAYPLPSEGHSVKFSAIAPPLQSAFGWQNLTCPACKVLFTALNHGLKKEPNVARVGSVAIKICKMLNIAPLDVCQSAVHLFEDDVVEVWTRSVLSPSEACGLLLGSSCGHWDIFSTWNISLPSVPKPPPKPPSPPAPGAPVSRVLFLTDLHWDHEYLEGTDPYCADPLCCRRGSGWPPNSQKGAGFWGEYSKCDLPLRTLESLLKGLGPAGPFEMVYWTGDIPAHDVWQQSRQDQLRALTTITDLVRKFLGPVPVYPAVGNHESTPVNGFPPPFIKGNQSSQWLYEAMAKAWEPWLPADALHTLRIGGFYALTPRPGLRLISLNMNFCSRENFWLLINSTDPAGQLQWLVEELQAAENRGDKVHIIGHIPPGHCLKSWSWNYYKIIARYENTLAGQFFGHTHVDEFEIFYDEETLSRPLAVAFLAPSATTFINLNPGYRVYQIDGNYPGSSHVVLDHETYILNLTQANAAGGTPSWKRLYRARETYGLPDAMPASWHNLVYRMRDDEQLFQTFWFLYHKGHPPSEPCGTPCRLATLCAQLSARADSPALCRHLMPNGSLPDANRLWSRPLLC
How it was run: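 NIH3T3 cells in DMEM with 10% FBS, 37 °C, 5% CO₂; at 90% confluence given fresh medium plus inhibitor (5, 10, 20 µM) for 20 h; total ceramides and sphingomyelin quantified by LC-MS-MS versus untreated control; mean ± SD of three independent experiments, Student's t-test.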

NIH3T3 [3] = assay: Inhibition of LPS-induced IL-6 production in mouse NIH/3T3 cells preincubated for 20 hrs followed by LPS-stimulation and measured after 6 hrs by ELISA; assay type: functional, cell-based
How it was run: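 NIH3T3 cells (DMEM, 10% FBS) seeded at 2*10⁵ per well overnight, inhibitor 20 h, then LPS to 50 ng/mL for a further 6 h; IL-6 or IL-8 measured by ELISA; compared with LPS-only and control groups.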

[4] = molecular target: T2, Sphingomyelin phosphodiesterase 2 (Homo sapiens) (UniProt O60906); assay: Inhibition of neutral sphingomyelinase (unknown origin) assessed as reduction in NBD-ceramide release at 100 uM by TLC based fluorescence assay
T2 sequence (whole entry): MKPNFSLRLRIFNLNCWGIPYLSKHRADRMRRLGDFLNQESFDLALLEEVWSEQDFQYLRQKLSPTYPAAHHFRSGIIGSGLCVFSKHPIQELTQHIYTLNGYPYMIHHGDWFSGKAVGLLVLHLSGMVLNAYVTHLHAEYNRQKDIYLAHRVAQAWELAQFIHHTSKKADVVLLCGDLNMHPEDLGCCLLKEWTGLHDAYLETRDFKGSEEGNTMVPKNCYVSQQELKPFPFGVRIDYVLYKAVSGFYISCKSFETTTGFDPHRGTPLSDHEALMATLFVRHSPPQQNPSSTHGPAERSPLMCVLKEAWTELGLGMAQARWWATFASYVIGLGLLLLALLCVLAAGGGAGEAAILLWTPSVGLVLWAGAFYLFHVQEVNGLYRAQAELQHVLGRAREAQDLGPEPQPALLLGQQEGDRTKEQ

[5] = molecular target: T1, Sphingomyelin phosphodiesterase (Mus musculus); assay: Inhibition of UV-induced ceramide production in mouse NIH/3T3 cells assessed as ceramide level at 50 uM by LC-MS/MS analysis (reference value: 107.686 pmol/mg); assay type: cell-based
How it was run: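 Ceramide in the UV-apoptosis setup: NIH3T3 cells pretreated with inhibitor 20 h, UV 315 nm 0.29 mW/cm² 5 min, further 24 h with inhibitor; ceramide quantified (pmol/mg) by LC-MS-MS; amitriptyline as positive control; mean ± SD of three independent experiments.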

Activity [2]: 36.4%
inhibition [4]: inactive
Activity [5]: 106 pmol/mg
Compound: CCCCCCCCCCOc1cc(C(=O)NO)ccc1OC
viability at 20 µM (NIH3T3 [1]): 54.7%
inhibition (NIH3T3 [3]): Dose-dependent effect

From ChEMBL document CHEMBL4152204, “Discovery of N-hydroxy-3-alkoxybenzamides as direct acid sphingomyelinase inhibitors using a ligand-based pharmacophore model” (Eur J Med Chem, 2018)
